ChEMBL document CHEMBL4014308, “Amphiphilic Tobramycin-Lysine Conjugates Sensitize Multidrug Resistant Gram-Negative Bacteria to Rifampicin and Minocycline” (J Med Chem, 2017)
In brackets after ≈: the same amount, converted by molar mass.

Assays:
Assay type in all cases: functional
Escherichia coli [1] = assay: Antibacterial activity against amikacin-resistant Escherichia coli isolate CAN-ICU 63074 after 18 hrs by microtiter dilution assay; details: isolate CAN-ICU 63074, 18 h
Method in brief: (§1)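 Broth microdilution following CLSI guidelines. An overnight culture was adjusted to 0.5 McFarland in saline, then diluted 1:50 in Mueller-Hinton broth. This inoculum was added in equal volume to 2-fold serial dilutions of agent in MHB and incubated 18 h at 37 °C. MIC was the lowest concentration with no visible growth.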

Pseudomonas aeruginosa [2] = assay: Antibacterial activity against Pseudomonas aeruginosa PAO1 after 18 hrs by microtiter dilution assay; details: PAO1, 18 h; method in brief: as §1
Pseudomonas aeruginosa [3] = assay: Antibacterial activity against multidrug/extremely drug-resistant/colistin-susceptible Pseudomonas aeruginosa isolate 100036 after 18 hrs by microtiter dilution assay; details: isolate 100036, 18 h; method in brief: as §1
Pseudomonas aeruginosa [4] = assay: Antibacterial activity against multidrug/extremely drug-resistant/colistin-susceptible Pseudomonas aeruginosa isolate 101885 after 18 hrs by microtiter dilution assay; details: isolate 101885, 18 h; method in brief: as §1
Pseudomonas aeruginosa [5] = assay: Antibacterial activity against multidrug/extremely drug-resistant/colistin-susceptible Pseudomonas aeruginosa isolate P259-96918 after 18 hrs by microtiter dilution assay; details: isolate P259-96918, 18 h; method in brief: as §1
Pseudomonas aeruginosa [6] = assay: Antibacterial activity against multidrug/extremely drug-resistant/colistin-susceptible Pseudomonas aeruginosa isolate P262-101856 after 18 hrs by microtiter dilution assay; details: isolate P262-101856, 18 h; method in brief: as §1
Pseudomonas aeruginosa [7] = assay: Antibacterial activity against multidrug/extremely drug-resistant/colistin-susceptible Pseudomonas aeruginosa isolate P264-104354 after 18 hrs by microtiter dilution assay; details: isolate P264-104354, 18 h; method in brief: as §1
Pseudomonas aeruginosa [8] = assay: Antibacterial activity against multidrug/extremely drug-resistant/colistin-resistant Pseudomonas aeruginosa isolate 91433 after 18 hrs by microtiter dilution assay; details: isolate 91433, 18 h; method in brief: as §1
Pseudomonas aeruginosa [9] = assay: Antibacterial activity against multidrug/extremely drug-resistant/colistin-resistant Pseudomonas aeruginosa isolate 101243 after 18 hrs by microtiter dilution assay; details: isolate 101243, 18 h; method in brief: as §1
[10] = system: Staphylococcus epidermidis; assay: Antibacterial activity against methicillin-resistant Staphylococcus epidermidis isolate CAN-ICU 61589 after 18 hrs by microtiter dilution assay; details: isolate CAN-ICU 61589, 18 h; method in brief: as §1
Escherichia coli [11] = assay: Antibacterial activity against gentamicin-resistant Escherichia coli isolate CAN-ICU 61714 after 18 hrs by microtiter dilution assay; details: isolate CAN-ICU 61714, 18 h; method in brief: as §1

Work on `NCC[C@H](O)C(=O)N[C@@H]1C[C@H](N)[C@@H](O[C@H]2O[C@H](CN)[C@@H](O)[C@H](O)[C@H]2O)[C@H](O)[C@H]1O[C@H]1O[C@H](CO)[C@@H](O)[C@H](N)[C@H]1O` [AMIKACIN] yielded an MIC (Escherichia coli [1]) of 32 µg/mL (≈ 54.6 µM) and an MIC (Pseudomonas aeruginosa [2]) of 1 µg/mL (≈ 1.71 µM).

Molecule `CO[C@@H]1[C@@H](OC(N)=O)[C@@H](O)[C@H](Oc2ccc3c(O)c(NC(=O)c4ccc(O)c(CC=C(C)C)c4)c(=O)oc3c2C)OC1(C)C` [NOVOBIOCIN] has an MIC (Pseudomonas aeruginosa [2]) of 1020 µg/mL (≈ 1670 µM).

`O=C(O)c1cn(C2CC2)c2cc(N3CCNCC3)c(F)cc2c1=O` [CIPROFLOXACIN] showed an MIC (Pseudomonas aeruginosa [3]) of 64 µg/mL (≈ 193 µM), an MIC (Pseudomonas aeruginosa [4]) of 32 µg/mL (≈ 96.6 µM) and an MIC (Pseudomonas aeruginosa [5]) of 128 µg/mL (≈ 386 µM). The MIC (Pseudomonas aeruginosa [6]) was 32 µg/mL (≈ 96.6 µM) and the MIC (Pseudomonas aeruginosa [7]) was 32 µg/mL (≈ 96.6 µM).

`COc1c(N2C[C@@H]3CCCN[C@@H]3C2)c(F)cc2c(=O)c(C(=O)O)cn(C3CC3)c12` [MOXIFLOXACIN] was tested, and the MIC (Pseudomonas aeruginosa [2]) was 1 µg/mL (≈ 2.49 µM), the MIC (Pseudomonas aeruginosa [3]) was 128 µg/mL (≈ 319 µM) and the MIC (Pseudomonas aeruginosa [4]) was 64 µg/mL (≈ 159 µM). For the same molecule, the MIC (Pseudomonas aeruginosa [5]) was 512 µg/mL (≈ 1280 µM), the MIC (Pseudomonas aeruginosa [6]) was 128 µg/mL (≈ 319 µM) and the MIC (Pseudomonas aeruginosa [7]) was 128 µg/mL (≈ 319 µM). It also gave an MIC (Pseudomonas aeruginosa [8]) of 8 µg/mL (≈ 19.9 µM) and an MIC (Pseudomonas aeruginosa [9]) of 4 µg/mL (≈ 9.96 µM).

For `Cc1nnc(SCC2=C(C(=O)O)N3C(=O)[C@@H](NC(=O)Cn4cnnn4)[C@H]3SC2)s1` [CEFAZOLIN], the MIC [10] was over 32 µg/mL, the MIC (Escherichia coli [11]) was 32 µg/mL (≈ 70.4 µM) and the MIC (Escherichia coli [1]) was 32 µg/mL (≈ 70.4 µM).

`NC[C@H]1O[C@H](O[C@H]2[C@H](O)[C@@H](O[C@H]3O[C@H](CO)[C@@H](O)[C@H](N)[C@H]3O)[C@H](N)C[C@@H]2N)[C@H](O)[C@@H](O)[C@@H]1O` [KANAMYCIN] was tested, and the MIC (Pseudomonas aeruginosa [2]) was 64 µg/mL (≈ 132 µM).

For `CN[C@H](CC(C)C)C(=O)N[C@H]1C(=O)N[C@@H](CC(N)=O)C(=O)N[C@H]2C(=O)N[C@H]3C(=O)N[C@H](C(=O)N[C@H](C(=O)O)c4cc(O)cc(O)c4-c4cc3ccc4O)[C@H](O)c3ccc(c(Cl)c3)Oc3cc2cc(c3O[C@@H]2O[C@H](CO)[C@@H](O)[C@H](O)[C@H]2O[C@H]2C[C@](C)(N)[C@H](O)[C@H](C)O2)Oc2ccc(cc2Cl)[C@H]1O` [VANCOMYCIN], the MIC (Pseudomonas aeruginosa [2]) was over 1020 µg/mL.
